From PubChem BioAssay
Only some compounds are listed: those with a hit (about 2.1% of all), similar ones and a draw of the others.
M5 PAM: potentiates acetylcholine response at human M5 receptor; P08912; CHO-K1 hM5, Fluo-8 calcium, ACh EC20 PAM; 0% = ACh EC20, 100% = ACh EC100; activation, % at 3 µM; actives 0.3% (n = 360,000);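 active = activation above the run cutoff, the mean activation of all test compounds plus 3 SD, cut at about 18% in these data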
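Probe or stimulus: acetylcholine, EC20 level; Assay system: human M5 receptor in CHO-K1 cells; Schedule: compound preincubation 140 s before EC20 acetylcholine addition; Technique: intracellular calcium via Fluo-8 fluorescence; Dosing: single-point, 3 µM nominal; Read-out basis: percent activation from peak-over-basal fluorescence ratio, scaled EC20-to-EC100 acetylcholine; Repeats: one well per compound, no replicates.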
M5 ag: agonists of human muscarinic M5 receptor (CHRM5). activation, % at 3 µM. AID 624037. CHO-K1 hM5 cells, Fluo-8 calcium fluorescence; 0% DMSO wells, 100% maximal acetylcholine response. actives 0.19% (n = 360,000). P08912;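 active = activation above the run's mean over test compounds plus 3 SD, cut at about 23% in these data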;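 also: signal is peak over basal fluorescence ratio across the kinetic read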
CHRM5 antagonist: blocks acetylcholine activation of human M5 receptor. P08912. CHO-hM5 cells, Fluo-8 calcium fluorescence, ACh EC80. inhibition, % at 3 µM. actives 0.59% (n = 360,000). AID 624040;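 active = inhibition above a per-plate cutoff, the mean of that plate's test compounds plus 3 SD, cut at about 27% in these data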;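 also: 0% = acetylcholine EC80 with DMSO and 100% = DMSO without agonist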
M1 PAM: positive allosteric modulators of human M1 muscarinic receptor; P11229; CHO-K1 hM1, Fluo-8 calcium fluorescence, ACh EC20; 0% = ACh EC20, 100% = maximal ACh; activation, % at 3 µM; actives 0.088% (n = 360,000); in the data active = activation above about 19%, passing the limit was not always enough
Target sequence (P11229 whole entry, looked up): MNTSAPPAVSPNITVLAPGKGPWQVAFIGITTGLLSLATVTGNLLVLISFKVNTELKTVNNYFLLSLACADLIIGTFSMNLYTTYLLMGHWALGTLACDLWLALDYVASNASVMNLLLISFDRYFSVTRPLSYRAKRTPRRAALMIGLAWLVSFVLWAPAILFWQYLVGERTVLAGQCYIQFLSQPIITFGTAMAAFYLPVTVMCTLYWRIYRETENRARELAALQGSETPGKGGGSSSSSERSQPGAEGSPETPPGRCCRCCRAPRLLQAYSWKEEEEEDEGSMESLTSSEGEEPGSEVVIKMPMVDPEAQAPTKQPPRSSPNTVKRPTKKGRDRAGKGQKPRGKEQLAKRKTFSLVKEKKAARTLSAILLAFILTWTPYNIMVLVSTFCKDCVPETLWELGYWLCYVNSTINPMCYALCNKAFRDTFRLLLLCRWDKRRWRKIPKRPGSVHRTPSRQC
CHRM1 antagonist: antagonists of human M1 muscarinic receptor; CHO-K1 hM1, Fluo-8 calcium fluorescence, ACh EC80 antagonist; inhibition, % at 3 µM; AID 588852; P11229; actives 1.3% (n = 360,000);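 active = percent inhibition above its own plate's cutoff, namely the mean of that plate's compound wells plus 3 SD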;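 also: peak over basal fluorescence ratio during 140 s after agonist addition; 0% = ACh EC80 plus DMSO and 100% = DMSO alone without agonist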
M1 ag: activates human CHRM1 receptor. P11229. CHO-K1 hM1, Fluo-8 calcium fluorescence, agonist mode; 0% DMSO, 100% acetylcholine EC100. activation, % at 3 µM. actives 0.33% (n = 360,000);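 active = activation above the run's mean compound activation plus 3 SD, cut at about 16% in these data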;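 also: peak over basal fluorescence ratio within a 140 s kinetic read after compound addition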
Starred values were filed as active, the others as inactive.

SMILES | M5 PAM | M5 ag | CHRM5 antagonist | M1 PAM | CHRM1 antagonist | M1 ag
COc1cc(Cl)c(CN2CCC(CO)(CCOc3ccccc3)CC2)cc1OC | 0 | -6 | 17 | 0 | -4 | -7
CNC(=O)N1c2ccccc2CCc2ccccc21 | 3 | -1 | 0 | 3 | -11 | -2
COc1ccc2c(C)cc(=O)[nH]c2c1 | 40* | -3 | -14 | 8 | -11 | -2
CC(Nc1ncnc2ccccc12)c1ccccc1 (configuration not stated) | -11 | 9 | 26 | -7 | 27* | -2
c1ccc(-c2ccccc2OCCOCCN2CCCCC2)cc1 | 2 | -5 | 1 | -14 | 19 | -8
CCCn1cc(SCC(=O)Nc2cc(C)on2)c2ccccc21 | 2 | -4 | 5 | 17 | -25 | -3
